# Source: PubChem BioAssay AID624467 (The Scripps Research Institute Molecular Screening Center, 2012)
# The whole screen tested about 360,000 compounds, of which about 3,600 (1%) were called active.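 Rule for the calls: active = activation above the mean activation of all test compounds in the run plus 3 SD (cut at about 38% in these data); inactive = the rest.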 The full list was thinned out, with actives kept by preference.
# Biological target: Trace amine-associated receptor 1 (Homo sapiens) (UniProt Q96RJ0)
# Assay: human TAAR1 agonists, primary screen, Fluo-8 calcium fluorescence, CHO RD-HGA16 cells (AID 624467)
# Details: CHO RD-HGA16 TAAR1, Fluo-8 calcium fluorescence; at 3 µM; stronger effect = higher value; vehicle wells 0%, saturating PEA agonist 100%
# Outline: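 Assay system – CHO-derived RD-HGA16 cells with stable Gα16 and human TAAR1 · Compound dosing – one-point dosing at 3 µM (nominal) · Incubation – 17-24 h seeding, 75 min 37 °C dye, 30 min RT · Measured by – kinetic Fluo-8 calcium fluorescence · Control set – DMSO vehicle as 0%, PEA at EC100 as 100% · Repeats – single well for each compound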
# Sequence of Trace amine-associated receptor 1 (Homo sapiens) (Q96RJ0 whole entry, looked up): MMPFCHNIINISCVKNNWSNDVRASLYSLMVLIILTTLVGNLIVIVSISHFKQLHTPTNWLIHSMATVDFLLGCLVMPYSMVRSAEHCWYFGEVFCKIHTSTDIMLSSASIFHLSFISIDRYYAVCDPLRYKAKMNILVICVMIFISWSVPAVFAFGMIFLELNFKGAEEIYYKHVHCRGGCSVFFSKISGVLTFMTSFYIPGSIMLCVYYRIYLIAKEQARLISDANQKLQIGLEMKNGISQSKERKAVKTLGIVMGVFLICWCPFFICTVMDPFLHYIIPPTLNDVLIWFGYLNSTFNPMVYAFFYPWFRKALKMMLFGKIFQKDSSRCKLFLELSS
row,SMILES,activation
1,COc1ccc(CNC(=O)COC(=O)C(CCSC)N2C(=O)c3ccccc3C2=O)cc1 (stereo not given),9.85% (inactive)
2,Cc1ccc2c(c1)N(S(=O)(=O)c1cc(-c3cc(C)no3)ccc1C)CCO2,0.2% (inactive)
3,COc1ccc(CCN(C)C(=O)C23CC4CC(CC(Cl)(C4)C2)C3)cc1OC,-1.21% (inactive)
4,COc1ccc(SSc2ccc(OC)cc2C(=O)O)c(C(=O)O)c1,3.23% (inactive)
5,[2H]C(CCOS(N)(=O)=O)c1ccccc1 (stereo not given),-0.46% (inactive)
6,CC(C)[C@@H](C)/C=C/[C@@H](C)[C@H]1CC[C@@H]2[C@]1(C)CCC1[C@]23C=C[C@]2(C[C@@H](O)CC[C@]12C)N(c1ccc([N+](=O)[O-])cn1)O3 (stereo not given in full),-0.81% (inactive)
7,O=[N+]([O-])c1cccc(S(=O)(=O)NCc2ccccn2)c1,2.02% (inactive)
8,CCOC(=O)Cc1csc(NC(NC(=O)OCC)(C(F)(F)F)C(F)(F)F)n1,11.4% (inactive)
9,O=C(O)CC(SCC(=O)Nc1ccc(Br)cc1)C(=O)O (stereo not given),5.77% (inactive)
10,COc1ccc(OC)c(C(c2nnnn2C(C)(C)C)N2CCc3ccccc3C2)c1 (stereo not given),64.7% (active)
11,Nc1c(NCCc2ccccc2)c2ccccc2oc1=O,88.1% (active)
12,COC(=O)c1ccc2nc(-c3cccc(Br)c3)c(Cc3ccccc3C(F)(F)F)n2c1,4.12% (inactive)
13,Cc1ccc(C(=O)NC(C)c2ccccc2)cc1Br (stereo not given),-1.3% (inactive)
14,CC(=O)c1c(N2CCN(c3ccc(F)cc3)CC2)nc(=S)n(-c2ccccc2)c1C,-0.41% (inactive)
15,COc1ccc(OC)c(NC(=O)CSc2nc3cccnc3n2C)c1,1.87% (inactive)
16,COc1ccccc1N1CCN(C(=O)c2cc(=O)c3cc(C)cc(C)c3o2)CC1,0.2% (inactive)
17,O=C(C(=O)N1CCC(CNS(=O)(=O)Cc2ccccc2)CC1)c1cc2ccccc2o1,3.18% (inactive)
18,COc1ccc2c(c1)OC(O)(C(F)(F)C(F)F)CC2=O (stereo not given),56.3% (active)
19,COC(=O)Cc1nnn2c1[C@H](C)[C@H](c1ccccc1[N+](=O)[O-])OCC2,1.43% (inactive)
20,Nc1cc(OC(=O)c2ccccc2Br)nn1S(=O)(=O)c1ccccc1,78% (active)
21,Cc1cc(C)n(CCNS(=O)(=O)c2ccc(Cl)cc2)n1,2.21% (inactive)
22,CCn1cc(CN2CCCC(CNS(=O)(=O)Cc3ccccc3)C2)cn1 (stereo not given),0.93% (inactive)
23,CCCCn1c(-c2cccc(C)c2)nc2cc3[nH]c(=O)c(C(C)C)nc3cc21,14.7% (inactive)
24,CCOC(=O)C1CCCN(C(=O)C2CCN(c3nnc(-n4cccc4)s3)CC2)C1 (stereo not given),-0.39% (inactive)
25,C=CCOc1ccc(C(=O)Nc2ccccc2C(=O)N2CCCC2)cc1,-0.26% (inactive)
26,O=P(O)(CP(=O)(c1ccccc1)c1ccccc1)c1ccccc1,12.7% (inactive)
27,Cc1ccc(NC(=O)c2cnc(SCC(=O)NCC3CCCO3)n(C)c2=O)cc1 (stereo not given),1.71% (inactive)
28,COc1ccccc1C(=O)N1O[C@]23C=C[C@]14C[C@@H](O)CC[C@]4(C)C2CC[C@]1(C)[C@@H]([C@H](C)/C=C/[C@H](C)C(C)C)CC[C@H]13 (stereo not given in full),-1.12% (inactive)

row,SMILES,activation
1,CCOC(=O)C1CSCCS(=O)(=O)N1Cc1ccc(Cl)cc1 (stereo not given),1.13% (inactive)
2,CCOC(=O)C1=C(C(=O)OCC)C2N(Cc3ccc(C#N)cc3)c3ccccc3[C@@]23C[C@@H](C(=O)OC)N(S(=O)(=O)c2ccc(F)cc2)C3=N1 (stereo not given in full),-0.08% (inactive)
3,COc1cccc(CNC(=O)c2nnn(CC(=O)Nc3cc(Cl)ccc3C)c2N)c1,2.23% (inactive)
4,O=C(NNC(=S)Nc1ccc(Br)cc1Cl)c1ccco1,3.5% (inactive)
5,S=C(NCCc1ccccc1)N1CCn2cccc2C1c1ccncc1 (stereo not given),96.1% (active)
6,Cn1c(=O)c2c(ncn2CCc2ccccc2)n(C)c1=O,2.07% (inactive)
7,O=S(=O)(Cc1cc(Sc2ccccc2)nc(-c2ccccc2)n1)c1ccccc1,11.3% (inactive)
8,Cc1cccc(N(CC(=O)N2CCOCC2)S(C)(=O)=O)c1,0.3% (inactive)
9,COc1ccc(C(=O)CN2C(=O)NC(C)(c3ccc(C)cc3)C2=O)cc1OC (stereo not given),59.9% (active)
10,COc1cccc(-c2cnc(OC(C)(C)C)nc2OC(C)(C)C)c1,47.4% (active)
11,C[N+](C)(C)CCNC(=O)c1c[nH]c2ccccc12,3.46% (inactive)
12,O=C(NCCc1ccccc1)C(=O)NCC1OCCN1S(=O)(=O)c1cccs1 (stereo not given),56.5% (active)
13,CC1(C)c2[nH]c3ccccc3c2C[C@H]2C(=O)N(N)CC(=O)N21,4.18% (inactive)
14,CC1CCCCN1C(=S)NCc1ccccc1 (stereo not given),5.09% (inactive)
15,CSc1ccc(Oc2cccc3c2S(=O)(=O)N([C@H](C)c2ccccc2)C[C@@H](COCc2ccccc2)O3)cc1C,-0.58% (inactive)
16,O=C(CCCN=C1NS(=O)(=O)c2ccccc21)OCC(=O)c1ccc(F)c(F)c1,86.8% (active)
17,OC(CNCCc1ccc(Cl)cc1Cl)COc1ccccc1 (stereo not given),86% (active)
18,O=C(Nc1ccc(Cl)cc1)Nc1ccc(Oc2cccnc2)nc1,35.4% (inactive)
19,Cc1ccc2nc(-c3ccc(CN4CCC(n5cc(-c6ccccc6)[nH]c5=O)CC4)cc3)c(-c3ccccc3)nc2c1,1.53% (inactive)
20,COc1ccc(C2(C)NC(=O)N(CC(=O)c3ccc4c(c3)OCO4)C2=O)cc1 (stereo not given),25.5% (inactive)
21,CCS(=O)(=O)N1CCN(C(=O)c2cccs2)CC1,3.03% (inactive)
22,Cc1cc2nc3c(=O)[nH]c(=O)nc-3n(C[C@H](O)[C@H](O)[C@H](O)CO)c2cc1C,45.3% (active)
23,CCCc1nnc(NC(=O)CCC(=O)N2CCN(S(=O)(=O)c3ccc(OC)cc3)CC2)s1,4.53% (inactive)
24,CCC(C(=O)Nc1ccc(C(C)C)cc1)c1ccccc1 (stereo not given),95.2% (active)
25,Cc1ccc2nc(C)c3c(c2c1)N(c1ccccc1)CC3,1.22% (inactive)
26,Cc1ccc2oc(=O)ccc2c1,0.04% (inactive)
27,COc1cc(NC(=O)c2ccc(-c3csc(C)n3)cc2)c(OC)cc1Cl,3.15% (inactive)
